Experimental data reported in ChEMBL document CHEMBL1122055, “DL-threo-beta-Fluoroaspartate and DL-threo-beta-fluoroasparagine: selective cytotoxic agents for mammalian cells in culture” (J Med Chem, 1982).
“And” between values parts separate entries of the source, which are not always exact repeats. Equal entries are not always repeated.

What was measured:
R5 [1] = test: Tested for its cytotoxic effect on the growth of the cell strain R5 (1 x 10e 3 (F 10+)) at 50 ug/mL dose; format: functional
In short: (§1)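 Cells plated in 35-mm dishes at the stated density and medium (F 10+: Ham's F10 + 15% horse serum + 2.5% fetal calf serum; MEM+: Eagle's MEM + 5% horse + 5% fetal calf serum), grown 3 days. All strains then switched to F 10+ before treatment and incubated 4 days. Growth read as total cell protein per dish (Lowry, bovine albumin standard). Single determinations; experiment repeated twice.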

R5 [2] = test: Tested for its cytotoxic effect on the growth of the cell strain R5 (1 x 10e 3 (F 10+)) at 10 ug/mL dose; format: functional; in short: as §1
GH4-C1 [3] = test: Tested for its cytotoxic effect on the growth of the cell strain GH4C1 (8 x 10e 4 (F 10+)) at 50 ug/mL dose; format: functional, Rattus norvegicus; in short: as §1
GH3 [4] = test: Tested for its cytotoxic effect on the growth of the cell strain GH3 (2 x 10e 4 (F 10+)) at 10 ug/mL dose; format: functional, Rattus norvegicus; in short: as §1
MH1C1 [5] = test: Tested for its cytotoxic effect on the growth of the cell strain MH1C1 (1 x 10e 4 (F 10+)) at 10 ug/mL dose; format: functional; in short: as §1
GH3 [6] = test: Tested for its cytotoxic effect on the growth of the cell strain GH3 (2 x 10e 4 (F 10+)) at 50 ug/mL dose; format: functional, Rattus norvegicus; in short: as §1
GH4-C1 [7] = test: Tested for its cytotoxic effect on the growth of the cell strain GH4C1 (8 x 10e 4 (F 10+)) at 10 ug/mL dose; format: functional, Rattus norvegicus; in short: as §1
H4 [8] = test: Tested for its cytotoxic effect on the growth of the cell strain H4 (8 x 10e 3 (MEM)) at 50 ug/mL dose; format: functional; in short: as §1
MH1C1 [9] = test: Tested for its cytotoxic effect on the growth of the cell strain MH1C1 (1 x 10e 4 (F 10+)) at 50 ug/mL dose; format: functional; in short: as §1
7800C1 cell line [10] = test: Tested for its cytotoxic effect on the growth of the cell strain 7800C1 (1 x 10e 4 (MEM)) at 10 ug/mL dose; format: functional, Rattus norvegicus; in short: as §1
H4 [11] = test: Tested for its reversal effect on growth of H4 cells at 40 ug/mL concentrations of L-aspargine and DL-threo-beta-fluoroaspartate; format: functional
In short: (§2)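 H4 hepatoma cells seeded at 8×10^3 per 35-mm dish in F 10+ medium. On day 4, the medium was renewed and treatments started, including L-aspartate or L-asparagine. Incubation 72 h, then Lowry total cell protein per dish. Results reported as % of untreated control, mean of duplicate dishes.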

H4 [12] = test: Tested for its reversal effect on growth of H4 cells at 50 ug/mL concentrations of L-aspargine and DL-threo-beta-fluoroaspartate; format: functional
In short: (§3)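 Rat hepatoma H4 cells seeded at 1.4×10^4 per 35-mm dish in MEM+. On day 4, fresh MEM+ was added, with treatments including L-aspartate or L-asparagine. Exposure 66 h, then total cell protein per dish measured by Lowry. Results expressed as % of untreated control protein, mean of duplicate dishes.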

H4 [13] = test: Tested for its cytotoxic effect on the growth of the cell strain H4 (8 x 10e 3 (MEM)) at 10 ug/mL dose; format: functional; in short: as §1
7800C1 cell line [14] = test: Tested for its cytotoxic effect on the growth of the cell strain 7800C1 (1 x 10e 4 (MEM)) at 50 ug/mL dose; format: functional, Rattus norvegicus; in short: as §1
H4 [15] = test: Tested for its reversal effect on growth of H4 cells at 330 + 40 ug/mL concentrations of L-aspargine and DL-threo-beta-fluoroaspartate; format: functional; in short: as §2
H4 [16] = test: Tested for its reversal effect on growth of H4 cells at 133 + 50 ug/mL concentrations of L-aspargine and DL-threo-beta-fluoroaspartate; format: functional; in short: as §3
GH4-C1 [17] = test: Tested for its cytotoxic effect on the growth of the cell strain GH4C1 (8 x 10e 4 (F 10+)) at 75 ug/mL dose; format: functional, Rattus norvegicus; in short: as §1
H4 [18] = test: Tested for its cytotoxic effect on the growth of the cell strain H4 (8 x 10e 3 (MEM)) at 20 ug/mL dose; format: functional; in short: as §1
GH3 [19] = test: Tested for its cytotoxic effect on the growth of the cell strain GH3 (2 x 10e 4 (F 10+)) at 75 ug/mL dose; format: functional, Rattus norvegicus; in short: as §1
MH1C1 [20] = test: Tested for its cytotoxic effect on the growth of the cell strain MH1C1 (1 x 10e 4 (F 10+)) at 2 ug/mL dose; format: functional; in short: as §1
MH1C1 [21] = test: Tested for its cytotoxic effect on the growth of the cell strain MH1C1 (1 x 10e 4 (F 10+)) at 75 ug/mL dose; format: functional; in short: as §1
H4 [22] = test: Tested for its cytotoxic effect on the growth of the cell strain H4 (8 x 10e 3 (MEM)) at 75 ug/mL dose; format: functional; in short: as §1
H4 [23] = test: Tested for its cytotoxic effect on the growth of the cell strain H4 (8 x 10e 3 (MEM)) at 5 ug/mL dose; format: functional; in short: as §1
R5 [24] = test: Tested for its cytotoxic effect on the growth of the cell strain R5 (1 x 10e 3 (F 10+)) at 5 ug/mL dose; format: functional; in short: as §1
R5 [25] = test: Tested for its cytotoxic effect on the growth of the cell strain R5 (1 x 10e 3 (F 10+)) at 20 ug/mL dose; format: functional; in short: as §1
GH3 [26] = test: Tested for its cytotoxic effect on the growth of the cell strain GH3 (2 x 10e 4 (F 10+)) at 2 ug/mL dose; format: functional, Rattus norvegicus; in short: as §1
7800C1 cell line [27] = test: Tested for its cytotoxic effect on the growth of the cell strain 7800C1 (1 x 10e 4 (MEM)) at 75 ug/mL dose; format: functional, Rattus norvegicus; in short: as §1
7800C1 cell line [28] = test: Tested for its cytotoxic effect on the growth of the cell strain 7800C1 (1 x 10e 4 (MEM)) at 2 ug/mL dose; format: functional, Rattus norvegicus; in short: as §1
GH3 [29] = test: Tested for its cytotoxic effect on the growth of the cell strain GH3 (2 x 10e 4 (F 10+)) at 20 ug/mL dose; format: functional, Rattus norvegicus; in short: as §1
MH1C1 [30] = test: Tested for its cytotoxic effect on the growth of the cell strain MH1C1 (1 x 10e 4 (F 10+)) at 20 ug/mL dose; format: functional; in short: as §1
GH3 [31] = test: Tested for its cytotoxic effect on the growth of the cell strain GH3 (2 x 10e 4 (F 10+)) at 5 ug/mL dose; format: functional, Rattus norvegicus; in short: as §1
GH4-C1 [32] = test: Tested for its cytotoxic effect on the growth of the cell strain GH4C1 (8 x 10e 4 (F 10+)) at 20 ug/mL dose; format: functional, Rattus norvegicus; in short: as §1
R5 [33] = test: Tested for its cytotoxic effect on the growth of the cell strain R5 (1 x 10e 3 (F 10+)) at 75 ug/mL dose; format: functional; in short: as §1
GH4-C1 [34] = test: Tested for its cytotoxic effect on the growth of the cell strain GH4C1 (8 x 10e 4 (F 10+)) at 5 ug/mL dose; format: functional, Rattus norvegicus; in short: as §1
7800C1 cell line [35] = test: Tested for its cytotoxic effect on the growth of the cell strain 7800C1 (1 x 10e 4 (MEM)) at 5 ug/mL dose; format: functional, Rattus norvegicus; in short: as §1
GH4-C1 [36] = test: Tested for its cytotoxic effect on the growth of the cell strain GH4C1 (8 x 10e 4 (F 10+)) at 2 ug/mL dose; format: functional, Rattus norvegicus; in short: as §1
H4 [37] = test: Tested for its cytotoxic effect on the growth of the cell strain H4 (8 x 10e 3 (MEM)) at 2 ug/mL dose; format: functional; in short: as §1
7800C1 cell line [38] = test: Tested for its cytotoxic effect on the growth of the cell strain 7800C1 (1 x 10e 4 (MEM)) at 20 ug/mL dose; format: functional, Rattus norvegicus; in short: as §1
MH1C1 [39] = test: Tested for its cytotoxic effect on the growth of the cell strain MH1C1 (1 x 10e 4 (F 10+)) at 5 ug/mL dose; format: functional; in short: as §1
R5 [40] = test: Tested for its cytotoxic effect on the growth of the cell strain R5 (1 x 10e 3 (F 10+)) at 2 ug/mL dose; format: functional; in short: as §1
H4 [41] = test: Tested for its reversal effect on growth of H4 cells at 5 ug/mL concentrations of L-aspargine and DL-threo-beta-fluoroaspartate; format: functional
GH4-C1 [42] = test: Compound was tested for its uptake by the GH4C1 cells; format: functional, Rattus norvegicus
In short: (§4)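 Cells plated in 100-mm dishes in F 10⁺; on day 4 medium replaced with fresh F 10⁺, and 3 h later ¹⁴C-labeled amino acid added to duplicate dishes. 6 h incubation, then monolayer washed in cold 0.9% NaCl, cells scraped off, and radioactivity counted by liquid scintillation. Uptake expressed as nmol/10⁶ cells from cell counts on untreated dishes; mean of duplicates.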

[43] = Percent recovery form [C14]-labeled compound taken up by 7800C1 cells; format: ADME; settings: rat
In short: (§5)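 7800C₁ cells in 100-mm dishes in MEM⁺; on day 4 medium renewed, and 6 h later ¹⁴C-labeled amino acid added to duplicate dishes for 12 h. Washed cells fractionated with 10% trichloroacetic acid (3 h, 0 °C) into acid-soluble material, then hot 5% acid (82 °C, 30 min) to release nucleic acid, leaving a protein pellet on glass-fiber filter. Scintillation counting; nmol/10⁶ cells, mean of duplicates.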

H4 (Rattus norvegicus) [44] = test: Compound was tested for its uptake by the H4 cells
H4 (Rattus norvegicus) [45] = test: Tested for its reversal effect on growth of H4 cells at 133 ug/mL concentrations of L-aspargine and DL-threo-beta-fluoroaspartate
H4 (Rattus norvegicus) [46] = test: Tested for its reversal effect on growth of H4 cells at 330 ug/mL concentrations of L-aspargine and DL-threo-beta-fluoroaspartate
[47] = Distribution of radioactivity derived form [C14]-labeled compound taken up by 7800C1 cells; total uptake; format: ADME; in short: as §5
Jensen sarcoma = test: Compound was tested for its uptake by the Jensen sarcoma cells; format: functional, Rattus norvegicus; in short: as §4
[48] = system: 7800C1 (Rattus norvegicus); test: Compound was tested for its uptake by the 7800C1 cells
MH1C1 [49] = test: Compound was tested for its uptake by the MH1C1 cells; format: functional; in short: as §4

NC(=O)C(F)C(N)C(=O)O (racemic)
Cell protein (R5 [1]): 27 ug dish-1
Cell protein (R5 [2]): 85 ug dish-1
Cell protein (GH4-C1 [3]): 16 ug dish-1
Cell protein (GH3 [4]): 36 ug dish-1
Cell protein (MH1C1 [5]): 55 ug dish-1
Cell protein (GH3 [6]): 14 ug dish-1
Cell protein (GH4-C1 [7]): 35 ug dish-1
Cell protein (H4 [8]): 0 ug dish-1
Cell protein (MH1C1 [9]): 31 ug dish-1
Cell protein (7800C1 cell line [10]): 15 ug dish-1
Cell protein in untreated control (H4 [11]): 17%
Cell protein in untreated control (H4 [12]): 0%
Cell protein (H4 [13]): 0 ug dish-1
Cell protein (7800C1 cell line [14]): 0 ug dish-1

NC(=O)C(F)[C@H](N)C(=O)O.N[C@@H](CC(=O)O)C(=O)O (mixture of isomers; form 1)
Cell protein in untreated control (H4 [15]): 93%
Cell protein in untreated control (H4 [16]): 68%

NC(C(=O)O)C(F)C(=O)O (racemic)
Cell protein (GH4-C1 [17]): 126 ug dish-1
Cell protein (R5 [2]): 122 ug dish-1
Cell protein (H4 [18]): 4 ug dish-1
Cell protein (GH3 [19]): 61 ug dish-1
Cell protein (MH1C1 [20]): 154 ug dish-1
Cell protein (MH1C1 [21]): 149 ug dish-1
Cell protein (GH3 [4]): 104 ug dish-1
Cell protein (H4 [22]): 156 ug dish-1
Cell protein (H4 [23]): 9 ug dish-1
Cell protein (MH1C1 [5]): 159 ug dish-1
Cell protein (R5 [24]): 98 ug dish-1
Cell protein (R5 [25]): 50 ug dish-1
Cell protein (GH3 [26]): 69 ug dish-1
Cell protein (7800C1 cell line [27]): 229 ug dish-1
Cell protein (7800C1 cell line [28]): 10 ug dish-1
Cell protein (GH3 [29]): 22 ug dish-1
Cell protein (MH1C1 [30]): 140 ug dish-1
Cell protein (GH3 [31]): 23 ug dish-1
Cell protein (GH4-C1 [32]): 36 ug dish-1
Cell protein (R5 [33]): 90 ug dish-1
Cell protein (GH4-C1 [34]): 98 ug dish-1
Cell protein (7800C1 cell line [35]): 9 ug dish-1
Cell protein (GH4-C1 [36]): 96 ug dish-1
Cell protein (H4 [37]): 114 ug dish-1
Cell protein (7800C1 cell line [38]): 6 ug dish-1
Cell protein (GH4-C1 [7]): 126 ug dish-1
Cell protein (7800C1 cell line [10]): 249 ug dish-1
Cell protein (MH1C1 [39]): 167 ug dish-1
Cell protein (R5 [40]): 128 ug dish-1
Cell protein (H4 [13]): 150 ug dish-1
Cell protein in untreated control (H4 [41]): 0% and 5%

N[C@@H](CC(=O)O)C(=O)O [ASPARTIC ACID]
Activity (GH4-C1 [42]): 1.1 nM (10e6*cells)-1
Recovery [43]: 83%
Activity (H4 (Rattus norvegicus) [44]): 23.4 nM (10e6*cells)-1
Cell protein in untreated control (H4 (Rattus norvegicus) [45]): 115%
Cell protein in untreated control (H4 (Rattus norvegicus) [46]): 77%
Activity [47]: 21 nM (10e6*cells)-1
Activity (Jensen sarcoma): 0.4 nM (10e6*cells)-1
Activity [48]: 13.2 nM (10e6*cells)-1
Activity (MH1C1 [49]): 0.5 nM (10e6*cells)-1
